Test results published in ChEMBL document CHEMBL1772977, “Synthesis and biological evaluation of novel 4-benzylpiperazine ligands for sigma-1 receptor imaging” (Bioorg Med Chem, 2011).
pKi: −log10 of the molar value.

Assays:
[1] = Displacement of [3H]ditolylguanidine from sigma 2 receptor in rat liver membrane by competitive binding assay; type: cell membranes
In short: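 Sigma-2 competition binding used rat liver membranes with [3H]ditolylguanidine as radioligand. 10 µM dextrallorphan was present to mask sigma-1 sites. Ki was derived by Cheng–Prusoff from at least three independent experiments, each in triplicate, and is reported as mean ± SD.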

[2] = target: Sigma non-opioid intracellular receptor 1 (Rattus norvegicus, UniProt Q9R0C9); assay: Displacement of (+)-[3H]pentazocine from sigma 1 receptor in rat brain membranes by competitive binding assay; type: cell membranes
Sigma non-opioid intracellular receptor 1, sequence (Q9R0C9 whole entry): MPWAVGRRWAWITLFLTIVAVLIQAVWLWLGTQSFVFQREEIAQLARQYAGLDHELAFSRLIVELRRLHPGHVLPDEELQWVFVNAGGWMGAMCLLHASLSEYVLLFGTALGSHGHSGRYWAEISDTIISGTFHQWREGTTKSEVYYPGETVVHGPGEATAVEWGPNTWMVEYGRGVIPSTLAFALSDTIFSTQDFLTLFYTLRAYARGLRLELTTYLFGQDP
In short: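 Sigma-1 competition binding used rat brain membranes as receptor material with (+)-[3H]pentazocine as radioligand. Ki was derived by Cheng–Prusoff from at least three independent experiments, each in triplicate, and is reported as mean ± SD.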

SMILES | pKi [1] | pKi [2]
O=[N+]([O-])c1ccc(CN2CCN(Cc3ccc4c(c3)OCO4)CC2)cc1 | 7.39 | 9.37
Cc1ccc(CN2CCN(Cc3ccc4c(c3)OCO4)CC2)cc1 | 7.30 | 9.04
